Common to all, as to type: functional
Experiment [1] deals with Acinetobacter baumannii. Put plainly: Antibacterial activity against multidrug-resistant Acinetobacter baumannii assessed as bacterial growth inhibition by broth microdilution assay. The method, boiled down: (§1)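 Broth microdilution MIC. Strains grown overnight on blood agar at 37 °C, colonies suspended in TSB and grown to OD600 0.5. Compounds dissolved in DMSO (6.4 mg mL−1 stock), diluted serially in CAMHB (12.5 μg mL−1 Mg2+, 20 μg mL−1 Ca2+) on polypropylene plates. Final inoculum 10^6 CFU mL−1, 37 °C under gas-permeable membrane. MIC is the lowest concentration with no visible growth, consistent across at least triplicate experiments.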
In general terms: Dilution methods test growth across graded concentrations, often in twofold steps.

Experiment [2] relates to Pseudomonas aeruginosa. Put plainly: Antibacterial activity against Pseudomonas aeruginosa NRZ 08418 assessed as bacterial growth inhibition by broth microdilution assay. The method, boiled down: (§2)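 Broth microdilution. Bacteria from glycerol stocks were grown overnight on blood agar at 37 °C, then colonies were suspended in TSB and grown to OD600 0.5. Compounds were dissolved in DMSO at 6.4 mg mL−1 (stock) and serially diluted in CAMHB (Mg2+ 12.5, Ca2+ 20 μg mL−1) in polypropylene plates. Inoculum was 10^6 CFU mL−1 final, incubated at 37 °C. MIC = lowest concentration without visible growth; values consistent across at least triplicate experiments.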

For experiment [3], the system named is Pseudomonas aeruginosa. Put plainly: Antibacterial activity against Pseudomonas aeruginosa NRZ 03961 assessed as bacterial growth inhibition by broth microdilution assay. The method, boiled down:
as §2

The subject of experiment [4] is Escherichia coli. Put plainly: Antibacterial activity against Escherichia coli ATCC 25922 assessed as bacterial growth inhibition by broth microdilution assay. The method, boiled down:
as §2

Experiment [5] has as its system Pseudomonas aeruginosa. Put plainly: Antibacterial activity against Pseudomonas aeruginosa ATCC 27853 assessed as bacterial growth inhibition by broth microdilution assay. The method, boiled down:
as §2

The test system of experiment [6] is Klebsiella pneumoniae. Put plainly: Antibacterial activity against Klebsiella pneumoniae ATCC 13883 assessed as bacterial growth inhibition by broth microdilution assay. The method, boiled down:
as §2

For experiment [7], the system named is Klebsiella pneumoniae. Put plainly: Antibacterial activity against Klebsiella pneumoniae JS-123 assessed as bacterial growth inhibition by broth microdilution assay. The method, boiled down:
as §2

The test system of experiment [8] is Acinetobacter baumannii. Put plainly: Antibacterial activity against Acinetobacter baumannii ATCC 17978 assessed as bacterial growth inhibition by broth microdilution assay. The method, boiled down: as §1
For experiment [9], the system named is Acinetobacter baumannii. Put plainly: Antibacterial activity against Acinetobacter baumannii ATCC 19606 assessed as bacterial growth inhibition by broth microdilution assay. The method, boiled down:
as §1

The test system of experiment [10] is Acinetobacter baumannii. Put plainly: Antibacterial activity against Acinetobacter baumannii 2018-006 assessed as bacterial growth inhibition by broth microdilution assay. The method, boiled down: as §1
The test system of experiment [11] is Escherichia coli. Put plainly: Antibacterial activity against Escherichia coli 1313 assessed as bacterial growth inhibition by broth microdilution assay. The method, boiled down:
as §2

Experiment [12] concerns Klebsiella pneumoniae. Put plainly: Antibacterial activity against Klebsiella pneumoniae NCTC 13443 assessed as bacterial growth inhibition by broth microdilution assay. The method, boiled down:
as §2

Experiment [13] has as its system Escherichia coli. Put plainly: Antibacterial activity against multidrug-resistant Escherichia coli NCTC 13846 assessed as bacterial growth inhibition by broth microdilution assay. The method, boiled down: as §1

The structures appear in SMILES notation. ≈ marks a conversion by molar mass, not a printed value.

As a reminder, the MIC is the least concentration at which growth counts as inhibited. For `CC(C)CCSSC[C@@H](N)C(=O)N[C@H](C(=O)N[C@H](CCN)C(=O)N[C@H]1CCNC(=O)[C@H]([C@@H](C)O)NC(=O)[C@H](CCN)NC(=O)[C@H](CCN)NC(=O)[C@H](CC(C)C)NC(=O)[C@@H](Cc2ccccc2)NC(=O)[C@H](CCN)NC1=O)[C@@H](C)O`, the minimum inhibitory concentration (MIC) in the experiment on Acinetobacter baumannii [1] amounted to 0.5 µg/mL (≈ 0.428 µM); in the experiment on Pseudomonas aeruginosa [2], 2 µg/mL (≈ 1.71 µM); with Pseudomonas aeruginosa [3], 2 µg/mL (≈ 1.71 µM); in the experiment with Escherichia coli [4], 2 µg/mL (≈ 1.71 µM); in the experiment on Pseudomonas aeruginosa [5], 1 µg/mL (≈ 0.856 µM); in the experiment with Klebsiella pneumoniae [6], 0.5 µg/mL (≈ 0.428 µM). The minimal inhibitory concentration (MIC) with Klebsiella pneumoniae [7] was 0.25 µg/mL (≈ 0.214 µM); in the experiment with Acinetobacter baumannii [8] it was 0.25 µg/mL (≈ 0.214 µM); with Acinetobacter baumannii [9], 0.25 µg/mL (≈ 0.214 µM); in the experiment with Acinetobacter baumannii [10], 0.25 µg/mL (≈ 0.214 µM); with Escherichia coli [11], 0.25 µg/mL (≈ 0.214 µM); in the experiment with Klebsiella pneumoniae [12], 0.5 µg/mL (≈ 0.428 µM). The MIC with Escherichia coli [13] was determined as 8 µg/mL (≈ 6.85 µM).
As for `CC(C)CCSSC[C@@H](N)C(=O)N[C@H](C(=O)N[C@H](CN)C(=O)N[C@H]1CCNC(=O)[C@H]([C@@H](C)O)NC(=O)[C@H](CCN)NC(=O)[C@H](CCN)NC(=O)[C@H](CC(C)C)NC(=O)[C@@H](Cc2ccccc2)NC(=O)[C@H](CCN)NC1=O)[C@@H](C)O`, the MIC in the experiment on Acinetobacter baumannii [1] stood at 0.25 µg/mL (≈ 0.217 µM); in the experiment with Pseudomonas aeruginosa [2], 4 µg/mL (≈ 3.46 µM); with Pseudomonas aeruginosa [3] it was 2 µg/mL (≈ 1.73 µM); in the experiment with Escherichia coli [4], 2 µg/mL (≈ 1.73 µM); in the experiment on Pseudomonas aeruginosa [5], 1 µg/mL (≈ 0.866 µM); in the experiment with Klebsiella pneumoniae [6], 0.5 µg/mL (≈ 0.433 µM). Further, the MIC amounted to 0.5 µg/mL (≈ 0.433 µM) in the experiment on Klebsiella pneumoniae [7]; 0.25 µg/mL (≈ 0.217 µM) with Acinetobacter baumannii [8]; 0.25 µg/mL (≈ 0.217 µM) with Acinetobacter baumannii [9]; 0.25 µg/mL (≈ 0.217 µM) with Acinetobacter baumannii [10]; 0.5 µg/mL (≈ 0.433 µM) in the experiment with Escherichia coli [11]; 0.5 µg/mL (≈ 0.433 µM) in the experiment with Klebsiella pneumoniae [12]. Also, in the experiment on Escherichia coli [13], the MIC was 8 µg/mL (≈ 6.93 µM).
In the case of `CC(C)C[C@@H]1NC(=O)[C@@H](Cc2ccccc2)NC(=O)[C@H](CCN)NC(=O)[C@@H](NC(=O)[C@@H](CO)NC(=O)[C@@H](NC(=O)[C@H](N)CSSCc2cccc(Cl)c2)[C@@H](C)O)CCNC(=O)[C@H]([C@@H](C)O)NC(=O)[C@H](CCN)NC(=O)[C@H](CCN)NC1=O`, the MIC in the experiment with Acinetobacter baumannii [1] stood at 0.5 µg/mL (≈ 0.413 µM); with Pseudomonas aeruginosa [2], 4 µg/mL (≈ 3.31 µM); in the experiment with Pseudomonas aeruginosa [3], 8 µg/mL (≈ 6.61 µM); in the experiment with Escherichia coli [4] it was 2 µg/mL (≈ 1.65 µM); in the experiment on Pseudomonas aeruginosa [5] it was 4 µg/mL (≈ 3.31 µM); with Klebsiella pneumoniae [6], 1 µg/mL (≈ 0.827 µM). The minimum inhibitory concentration (MIC) in the experiment with Klebsiella pneumoniae [7] was found to be 0.25 µg/mL (≈ 0.207 µM); in the experiment on Acinetobacter baumannii [8], 0.5 µg/mL (≈ 0.413 µM); with Acinetobacter baumannii [9] it was 0.5 µg/mL (≈ 0.413 µM); in the experiment with Acinetobacter baumannii [10] it was 0.5 µg/mL (≈ 0.413 µM); in the experiment on Escherichia coli [11], 0.5 µg/mL (≈ 0.413 µM); with Klebsiella pneumoniae [12], 0.5 µg/mL (≈ 0.413 µM). In the experiment on Escherichia coli [13], the minimal inhibitory concentration (MIC) was determined as 8 µg/mL (≈ 6.61 µM).
On to `CC(C)C[C@@H]1NC(=O)[C@@H](Cc2ccccc2)NC(=O)[C@H](CCN)NC(=O)[C@@H](NC(=O)CNC(=O)[C@@H](NC(=O)[C@H](N)CSSCCC2CCCCC2)[C@@H](C)O)CCNC(=O)[C@H]([C@@H](C)O)NC(=O)[C@H](CCN)NC(=O)[C@H](CCN)NC1=O`, for which the MIC in the experiment on Acinetobacter baumannii [1] was found to be 1 µg/mL (≈ 0.858 µM); in the experiment with Pseudomonas aeruginosa [2], 2 µg/mL (≈ 1.72 µM); in the experiment with Pseudomonas aeruginosa [3], 4 µg/mL (≈ 3.43 µM); in the experiment on Escherichia coli [4], 2 µg/mL (≈ 1.72 µM); in the experiment with Pseudomonas aeruginosa [5], 2 µg/mL (≈ 1.72 µM); in the experiment on Klebsiella pneumoniae [6] it was 1 µg/mL (≈ 0.858 µM). The MIC with Klebsiella pneumoniae [7] was found to be 0.5 µg/mL (≈ 0.429 µM); in the experiment on Acinetobacter baumannii [8], 0.5 µg/mL (≈ 0.429 µM); with Acinetobacter baumannii [9], 0.5 µg/mL (≈ 0.429 µM); in the experiment with Acinetobacter baumannii [10] it was 0.5 µg/mL (≈ 0.429 µM); with Escherichia coli [11], 0.5 µg/mL (≈ 0.429 µM); in the experiment on Klebsiella pneumoniae [12], 1 µg/mL (≈ 0.858 µM). In the experiment on Escherichia coli [13], the minimal inhibitory concentration (MIC) worked out at 8 µg/mL (≈ 6.86 µM).
`CC(C)CCSSC[C@@H](N)C(=O)N[C@H](C(=O)N[C@H](CO)C(=O)N[C@H]1CCNC(=O)[C@H]([C@@H](C)O)NC(=O)[C@H](CCN)NC(=O)[C@H](CCN)NC(=O)[C@H](CC(C)C)NC(=O)[C@@H](Cc2ccccc2)NC(=O)[C@H](CCN)NC1=O)[C@@H](C)O`: the MIC was 0.5 µg/mL (≈ 0.433 µM) in the experiment with Acinetobacter baumannii [1]; 8 µg/mL (≈ 6.92 µM) with Pseudomonas aeruginosa [2]; 8 µg/mL (≈ 6.92 µM) in the experiment with Pseudomonas aeruginosa [3]; 2 µg/mL (≈ 1.73 µM) with Escherichia coli [4]; 4 µg/mL (≈ 3.46 µM) in the experiment on Pseudomonas aeruginosa [5]; 0.5 µg/mL (≈ 0.433 µM) with Klebsiella pneumoniae [6]. The MIC in the experiment on Klebsiella pneumoniae [7] worked out at 0.5 µg/mL (≈ 0.433 µM); with Acinetobacter baumannii [8] it was 0.25 µg/mL (≈ 0.216 µM); in the experiment on Acinetobacter baumannii [9] it was 0.25 µg/mL (≈ 0.216 µM); with Acinetobacter baumannii [10] it was 0.5 µg/mL (≈ 0.433 µM); in the experiment on Escherichia coli [11] it was 0.5 µg/mL (≈ 0.433 µM); in the experiment with Klebsiella pneumoniae [12], 1 µg/mL (≈ 0.865 µM). In the experiment on Escherichia coli [13], the minimum inhibitory concentration (MIC) was 16 µg/mL (≈ 13.8 µM).
Consider `CC(C)C[C@@H]1NC(=O)[C@@H](Cc2ccccc2)NC(=O)[C@H](CCN)NC(=O)[C@@H](NC(=O)[C@@H](CN)NC(=O)[C@@H](NC(=O)[C@H](N)CSSCCC2CCCCC2)[C@@H](C)O)CCNC(=O)[C@H]([C@@H](C)O)NC(=O)[C@H](CCN)NC(=O)[C@H](CCN)NC1=O`, for which the MIC in the experiment on Acinetobacter baumannii [1] turned out to be 1 µg/mL (≈ 0.837 µM); in the experiment with Pseudomonas aeruginosa [2] it was 2 µg/mL (≈ 1.67 µM); with Pseudomonas aeruginosa [3], 2 µg/mL (≈ 1.67 µM); with Escherichia coli [4] it was 2 µg/mL (≈ 1.67 µM); in the experiment with Pseudomonas aeruginosa [5], 2 µg/mL (≈ 1.67 µM); in the experiment on Klebsiella pneumoniae [6], 1 µg/mL (≈ 0.837 µM). The MIC in the experiment with Klebsiella pneumoniae [7] was 1 µg/mL (≈ 0.837 µM); in the experiment on Acinetobacter baumannii [8], 1 µg/mL (≈ 0.837 µM); in the experiment on Acinetobacter baumannii [9] it was 0.5 µg/mL (≈ 0.419 µM); with Acinetobacter baumannii [10], 0.5 µg/mL (≈ 0.419 µM); in the experiment with Escherichia coli [11] it was 0.5 µg/mL (≈ 0.419 µM); with Klebsiella pneumoniae [12], 1 µg/mL (≈ 0.837 µM). Also, in the experiment with Escherichia coli [13], the MIC was 4 µg/mL (≈ 3.35 µM).

For the origin of these results see ChEMBL document CHEMBL5356951, “Semisynthetic polymyxins with potent antibacterial activity and reduced kidney cell toxicity” (RSC Med Chem, 2023).
